Reference: ChEMBL document CHEMBL1136457, “MexAB-OprM-specific efflux pump inhibitors in Pseudomonas aeruginosa. Part 1: discovery and early strategies for lead optimization” (2003)

Columns and labels:
Assay type in all cases: functional
[1] = test system: Pseudomonas aeruginosa; assay: Minimum Potentiation Concentration of EPI required to achieve an 8-fold reduction in antibiotic MIC of AZT against MexAB-OprM pump system in Pseudomonas aeruginosa with 10% horse serum
Outline: (§1)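 Broth microdilution in Mueller–Hinton broth, P. aeruginosa PAM1723, starting inoculum 10^6 CFU/mL, 18 h at 37 °C; run with and without 10% horse serum. Aztreonam MIC read by visual growth; MPC8 taken as lowest inhibitor concentration giving 8-fold reduction of aztreonam MIC.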

[2] = test system: Pseudomonas aeruginosa; assay: Minimum Potentiation Concentration of EPI required to achieve an 8-fold reduction in antibiotic MIC of AZT against MexAB-OprM pump system in Pseudomonas aeruginosa without horse serum; outline: as §1
[3] = test system: Pseudomonas aeruginosa; assay: Minimum Potentiation Concentration of EPI required to achieve an 8-fold reduction in antibiotic MIC of levofloxacin against MexABOprMover-expressing strain of Pseudomonas aeruginosa
Outline: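 P. aeruginosa PAM1723 in Mueller–Hinton broth, broth microdilution per NCCLS M7-A4, starting inoculum 10^6 CFU/mL, inhibitor titrated with levofloxacin; 18 h at 37 °C. Levofloxacin MIC read at 70% growth inhibition by OD 595 nm. Value is the inhibitor concentration giving an 8-fold drop in levofloxacin MIC, measured without serum.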

[4] = Ratio of potentiation of aztreonam (AZT) with 10% horse serum to without serum
Outline: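 Ratio of aztreonam MPC8 with 10% horse serum to MPC8 without serum, both from Mueller–Hinton broth microdilution against PAM1723 (10^6 CFU/mL, 18 h, 37 °C, visual growth read-out).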

CC(C)(C)c1csc(/C=C/c2cccc(NC(=O)Cc3ccccc3C(=O)O)c2)n1
MPC8 [1]: 20 µg/mL | MPC8 [2]: <=0.63 ug ml-1 | MPC8 [3]: 0.63 µg/mL | Ratio [4]: > 32

CC(C)c1csc(/C=C/c2cccc(NC(=O)C(O)c3ccccc3C(=O)O)c2)n1 (configuration not stated)
MPC8 [1]: 40 µg/mL | MPC8 [2]: 2.5 µg/mL | Ratio [4]: 16

CCC(C)(C(N)=O)c1csc(/C=C/c2cccc(NC(=O)Cc3ccccc3C(=O)O)c2)n1 (configuration not stated)
MPC8 [1]: 40 µg/mL | MPC8 [2]: 20 µg/mL | MPC8 [3]: 80 µg/mL | Ratio [4]: 2

CC(C)c1csc(/C=C/c2cccc(NC(=O)[C@H]3OC(C)(C)O[C@@H]3C(=O)O)c2)n1
MPC8 [1]: 20 µg/mL | MPC8 [2]: 5 µg/mL | Ratio [4]: 4

CC(C)c1csc(/C=C/c2cccc(NC(=O)[C@@H]3OC(C)(C)O[C@H]3C(=O)O)c2)n1
MPC8 [1]: 40 µg/mL | MPC8 [2]: 20 µg/mL | Ratio [4]: 2

CC(C)c1csc(CCc2ccnc(NC(=O)Cc3ccccc3C(=O)O)c2)n1
MPC8 [1]: 10 µg/mL | MPC8 [2]: 5 µg/mL | MPC8 [3]: 2.5 µg/mL | Ratio [4]: 2

CC(C)c1csc(/C=C/c2cncc(NC(=O)Cc3ccccc3C(=O)O)c2)n1
MPC8 [1]: 10 µg/mL | MPC8 [2]: 5 µg/mL | MPC8 [3]: 2.5 µg/mL | Ratio [4]: 2

CC(C)(C)c1csc(/C=C/c2cccc(NC(=O)Cc3ncccc3C(=O)O)c2)n1
MPC8 [1]: 20 µg/mL | MPC8 [2]: 2.5 µg/mL | MPC8 [3]: 1.25 µg/mL | Ratio [4]: 8

CC(C)c1csc(/C=C/c2cccc(NC(=O)Cc3ccccc3C(=O)O)c2)n1
MPC8 [1]: 10 µg/mL | MPC8 [2]: <=0.63 ug ml-1 | Ratio [4]: > 16

CC(C)c1csc(/C=C/c2ccnc(NC(=O)Cc3ccccc3C(=O)O)c2)n1
MPC8 [1]: 10 µg/mL | MPC8 [2]: >10 µg/mL | MPC8 [3]: 0.31 µg/mL

O=C(Cc1ccccc1C(=O)O)Nc1cccc(/C=C/c2nc(-c3ccccc3)cs2)c1
MPC8 [1]: 40 µg/mL | MPC8 [2]: 1.25 µg/mL | Ratio [4]: 32

COC(C(=O)Nc1cccc(/C=C/c2nc(C(C)C)cs2)c1)c1ccccc1C(=O)O (configuration not stated)
MPC8 [1]: 160 µg/mL | MPC8 [2]: 20 µg/mL | MPC8 [3]: 10 µg/mL | Ratio [4]: 8

CC(C)c1csc(/C=C/c2cccc(NC(=O)Cc3ccccc3C(=O)O)n2)n1
MPC8 [1]: 80 µg/mL | MPC8 [2]: 20 µg/mL | MPC8 [3]: >80 µg/mL | Ratio [4]: 4

CC(C)c1csc(COc2ccnc(NC(=O)Cc3ccccc3C(=O)O)c2)n1
MPC8 [1]: 5 µg/mL | MPC8 [2]: 2.5 µg/mL | Ratio [4]: 2

O=C(Cc1ccccc1C(=O)O)Nc1cccc(/C=C/c2nc(C(F)(F)C(F)(F)F)cs2)c1
MPC8 [1]: 80 µg/mL | MPC8 [2]: 2.5 µg/mL | Ratio [4]: 32
